# PAFAH1B2 FP inh: blocks human PAF acetylhydrolase 1b catalytic subunit 2; recombinant PAFAH1B2, FP-rhodamine activity probe, fluorescence polarization; inhibition, % at 3.39 µM; hit rate 1.2% among 340,000; P68402;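 active = inhibition above the mean of all tested compounds plus 3 SD, cut at about 24% in these data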;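 also: 0% = enzyme with DMSO and 100% = wells lacking PAFAH1B2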
# PAFAH2 inh: inhibitors of human PAFAH2. Q99487. recombinant PAFAH2, FP-rhodamine activity probe, fluorescence polarization. inhibition, % at 3.39 µM. hit rate 0.99% among 340,000;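 active = inhibition above the mean over all tested compounds plus 3 SD, cut at about 30% in these data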;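 also: inhibitors block probe labeling of enzyme so polarization drops; 0% = enzyme with DMSO and 100% = wells lacking PAFAH2 protein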
# TDP2 absorb: TDP2 (human) inhibition, absorbance primary screen; recombinant TDP2, T5PNP hydrolysis, p-nitrophenol absorbance 415 nm; inhibition, % at 12.8 µM; hit rate 0.34% among 370,000; O95551; AID 720702;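 active = inhibition above the mean of all tested compounds plus 3 SD, set per campaign, cut at about 25% in these data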;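 also: 0% = DMSO with enzyme and 100% = buffer with substrate but no TDP2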
# Target sequence (O95551 whole entry, looked up): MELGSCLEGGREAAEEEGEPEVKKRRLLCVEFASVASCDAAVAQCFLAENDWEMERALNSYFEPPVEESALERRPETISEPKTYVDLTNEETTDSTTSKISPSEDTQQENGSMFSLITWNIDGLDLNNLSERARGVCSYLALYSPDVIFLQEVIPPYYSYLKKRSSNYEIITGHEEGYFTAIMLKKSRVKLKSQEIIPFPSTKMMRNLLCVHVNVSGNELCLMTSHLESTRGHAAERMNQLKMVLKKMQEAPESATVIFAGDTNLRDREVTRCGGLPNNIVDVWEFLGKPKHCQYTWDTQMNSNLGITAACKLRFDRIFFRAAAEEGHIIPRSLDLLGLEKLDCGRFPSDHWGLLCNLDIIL
#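 Material: recombinant human TDP2; quantity: TDP2 enzyme at 120 nM final; medium: Tris-HCl pH 7.5 with MgCl2; compound: single concentration, 12.8 µM nominal, with 1% DMSO; incubation: 2 h enzyme incubation at 37 °C; signal: epi absorbance; measure: percent inhibition; benchmarks: high control without enzyme, low control DMSO plus TDP2; repeats: singlicate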
# Apaf1 inhib: blocks human Apaf-1 apoptosome activity. inhibition, % at 20 µM. reconstituted apoptosome caspase-3 activity, DEVD-Rh110 fluorescence. hit rate 0.71% among 330,000. AID 489030. O14727; active = inhibition of at least 40% at 20 µM;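 also: plate controls were DMSO wells for no effect and DEVD-CHO caspase inhibitor wells for full effect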
#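 Material: cell-free apoptosome with Apaf-1, procaspase-3 and caspase-9; Buffer or medium: Hepes pH 7.5 with detergent and BSA; Reagent: cytochrome c trigger plus (Z-DEVD)2-Rh110 caspase-3 substrate; Times: compound with Apaf-1, dATP, procaspase-3 30 min, then 50 min reaction, room temperature; Technique: Rh110 fluorescence intensity.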
# PAFAH1B3 FP inh: inhibitors of human PAFAH1B3 | recombinant PAFAH1B3, FP-rhodamine probe, fluorescence polarization | inhibition, % at 3.39 µM | hit rate 0.28% among 340,000;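 active = inhibition above the screen-wide average of all tested compounds plus 3 SD, cut at about 25% in these data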;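 also: 0% = enzyme with DMSO only and 100% = wells lacking PAFAH1B3 protein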
# PAFAH2 confirm: confirmation of human PAFAH2 inhibitors | AID 493030 | inhibition, % at 3.39 µM | recombinant PAFAH2, FP-rhodamine activity probe, fluorescence polarization | shares compounds with PAFAH2 inh | hit rate 65% among 2,300;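 active = mean inhibition over three repeats above a set limit taken from the earlier primary screen, cut at about 30% in these data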;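 also: inhibitor blocks binding of rhodamine activity probe so polarization falls; 0% = enzyme with DMSO and 100% = wells lacking PAFAH2 protein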
# Active calls of the source: *; x = no result given. This is a sample that favours compounds with a hit; in the whole collection about 2.3% have one here.
SMILES,PAFAH1B2 FP inh,PAFAH2 inh,TDP2 absorb,Apaf1 inhib,PAFAH1B3 FP inh,PAFAH2 confirm
C#CCOCCOCCOCCNc1nc(N2CCOCC2)nc(N2CCN(C(=O)CCCCCCCCCCNC(=O)[C@@H](CCSC)n3cc(CCO)nn3)CC2)n1,1,2,10,8,2,x
O=C(COC(=O)/C=C/c1ccc(F)cc1)NC1CCCC1,3,79*,-3,1,3,86*
Cc1nc(C)c(C(=O)OCC(=O)Nc2ccccc2SCC#N)s1,1,43*,5,-5,-6,33*
O=C(COC(=O)CNC(=O)c1ccccc1F)Nc1ccc2c(c1)OCCO2,0,0,1,-10,2,x
CN(C(=O)[C@@H]1CC=C[C@@H]2CCN(C3CCCCC3)C(=O)[C@@H]21)c1ccccc1,x,x,4,x,x,x
CN(C)CC/C=C1\c2ccccc2Sc2cc(F)c(Cl)cc21,0,8,-12,9,12,x
CCOC(=O)[C@]12CCCCC/C=C\1N(Cc1ccc(OC)cc1)C(=O)[C@H]2CC(=O)N1CCCC1,x,x,-4,x,x,x
CCOC(=O)CSC1=NC(=O)/C(=C\c2ccc(OC(C)=O)cc2)S1,5,8,6,-4,3,x
CN(C)S(=O)(=O)c1cccc(NC(=O)COC(=O)/C=C/c2ccc([N+](=O)[O-])cc2)c1,1,34*,-2,-14,1,20
O=C(COC(=O)/C=C/c1cccc(Br)c1)Nc1ccc(Cl)cn1,x,x,-10,x,x,x
N#Cc1ccc(/C=C2\CC3(OC(=O)c4ccc(Cl)cc4)CCCN2C3)cc1 (stereo unspecified),x,x,-3,x,x,x
CCC1=NN2C(=N)/C(=C/c3cc(C)n(Cc4ccccc4)c3C)C(=O)N=C2S1,15,-6,-1,6,1,x
O=C(c1cc(-c2ccc(Cl)cc2Cl)on1)N1CCOCC1,-2,37*,7,-13,-9,27
O=C(NCCc1c[nH]c2ccccc12)OCc1cn(Cc2cccc(C(F)(F)F)c2)nn1,x,x,10,x,x,x
Clc1ccccc1OCc1nc(-c2ccc(Br)o2)no1,5,-5,7,11,8,x
CC(C)NC(=O)COC(=O)c1ccc(O)cc1,3,48*,8,-4,5,24
Cc1ccc(C(=O)NCC(=O)OCC(=O)NC2CCCC(C)C2C)s1 (stereo unspecified),4,48*,7,6,-6,31*
COc1ccc(C2/C(=C(\O)c3ccc4c(c3)OCCO4)C(=O)C(=O)N2CCCn2ccnc2)cc1 (stereo unspecified),0,3,-21,27,4,x
CC(C)(C)S(=O)(=O)c1cnc2c(S(=O)(=O)c3ccccc3)cnn2c1N,-2,30*,2,-6,1,0
COc1ccc(CCNC(=O)COC(=O)/C=C/c2cc(OC)ccc2OC)cc1,9,32*,-2,10,2,16
COc1ccc(CCNC(=O)COC(=O)c2cccs2)cc1,-1,44*,3,6,1,34*
N#Cc1ccccc1OCC(=O)NNC(=O)CCC1CCCC1,6,41*,-2,-5,1,26
O=c1c(N2CCOCC2)coc2ccccc12,-5,-10,7,-4,4,x
CCCNC(=O)COC(=O)c1ccc(N2CCCC2)c([N+](=O)[O-])c1,6,65*,-7,9,17,51*
CC(=O)N1c2cc(S(=O)(=O)Nc3c(C)n(C)n(-c4ccccc4)c3=O)c(Br)cc2CC1C (stereo unspecified),x,x,4,x,x,x
SMILES,PAFAH1B2 FP inh,PAFAH2 inh,TDP2 absorb,Apaf1 inhib,PAFAH1B3 FP inh,PAFAH2 confirm
O=[N+]([O-])c1ccc(O)c(N=Cc2sc3ccccc3c2O)c1,-5,33*,-14,x,3,16
CN(Cc1cnn(C)c1)Cc1nc(-c2ccc(Cl)cc2)no1,-1,5,-9,-24,3,x
O=C(NCC1CCCO1)C1CCN(S(=O)(=O)c2ccc(Br)cc2)CC1 (stereo unspecified),23,-4,11,3,0,x
O=C(COC(=O)/C=C/c1ccc(F)cc1)NC1CCCCCC1,0,89*,5,7,3,81*
O=S(=O)(c1ccc2c(c1)CCCN2)N1CCCC2CCCCC21 (stereo unspecified),24,31*,-12,22,24,2
Cn1ccc(C(=O)OCC(=O)Nc2ccccc2Cl)n1,5,39*,-8,6,2,28
O=C(COC(=O)c1ccccc1F)NC1CCCC1,3,64*,-19,0,4,60*
O=C(COC(=O)c1cc(S(=O)(=O)N2CCOCC2)ccc1O)Nc1cc(S(=O)(=O)N2CCCC2)ccc1Cl,8,77*,-12,-1,8,76*
CC(NC(=O)COC(=O)C1CC1C)c1cccc(Cl)c1 (stereo unspecified),0,36*,-1,1,7,23

# Compound activity: PubChem BioAssay, several laboratories
